In ChEMBL document CHEMBL1157359, “Binding of ceftobiprole and comparators to the penicillin-binding proteins of Escherichia coli, Pseudomonas aeruginosa, Staphylococcus aureus, and Streptococcus pneumoniae” (Antimicrob Agents Chemother, 2007):
Converted amounts (≈) assume the structure as drawn.

Experiments:
[1] = Inhibition of bocillin FL binding to penicillin-resistant Streptococcus pneumoniae OC 8819 penicillin-binding protein 1a
How it was run: (§1)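 Whole S. pneumoniae cells were used rather than isolated membranes. Cells were competed with drug and then labeled with Bocillin FL, and PBP bands were visualized by fluorescence imaging. IC50 is the drug concentration that inhibits Bocillin FL binding to each PBP by 50% relative to a no-drug control.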

[2] = Inhibition of bocillin FL binding to penicillin-susceptible Streptococcus pneumoniae OC 8865 penicillin-binding protein 1b
How it was run: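 S. pneumoniae OC 8865 PBPs assayed in whole cells; drug competition followed by Bocillin FL labeling and imaging of labeled PBPs. IC50 is 50% inhibition of Bocillin FL binding compared with a no-drug control.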

[3] = target: T1, Penicillin-binding protein 4 (Staphylococcus aureus, UniProt P72355); test: Inhibition of bocillin FL binding to methicillin-susceptible Staphylococcus aureus ATCC 29213 penicillin-binding protein 4
T1 sequence (P72355 whole entry): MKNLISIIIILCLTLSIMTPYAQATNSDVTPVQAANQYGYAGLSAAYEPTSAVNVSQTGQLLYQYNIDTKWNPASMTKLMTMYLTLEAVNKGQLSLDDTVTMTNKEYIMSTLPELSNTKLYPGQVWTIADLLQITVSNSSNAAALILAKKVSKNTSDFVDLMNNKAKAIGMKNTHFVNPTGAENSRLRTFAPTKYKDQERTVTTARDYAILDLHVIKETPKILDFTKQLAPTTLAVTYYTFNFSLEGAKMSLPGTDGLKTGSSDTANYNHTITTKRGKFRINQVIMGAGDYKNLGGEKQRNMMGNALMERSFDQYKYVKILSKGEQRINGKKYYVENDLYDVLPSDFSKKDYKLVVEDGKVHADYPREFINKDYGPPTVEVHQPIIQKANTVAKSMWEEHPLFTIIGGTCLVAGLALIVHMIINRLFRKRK
How it was run: (§2)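 Isolated S. aureus ATCC 29213 PBPs exposed to drug over 0.001 μg/ml to 50 μg/ml, followed by Bocillin FL labeling and fluorescence imaging. IC50 is 50% inhibition of Bocillin FL binding relative to no-drug control.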

[4] = test system: Streptococcus pneumoniae; test: Antibacterial activity against penicillin-resistant Streptococcus pneumoniae OC 8819 by CLSI method; format: functional
[5] = test system: Staphylococcus aureus; test: Antibacterial activity against methicillin-susceptible Staphylococcus aureus ATCC 29213 by CLSI method; format: functional
[6] = Inhibition of bocillin FL binding to penicillin-susceptible Streptococcus pneumoniae OC 8865 penicillin-binding protein 1a; how it was run: as §1
[7] = target: T2, Penicillin-binding protein 1 (Staphylococcus aureus, UniProt Q53725); test: Inhibition of bocillin FL binding to methicillin-susceptible Staphylococcus aureus ATCC 29213 penicillin-binding protein 1; how it was run: as §2
T2 sequence (Q53725 whole entry): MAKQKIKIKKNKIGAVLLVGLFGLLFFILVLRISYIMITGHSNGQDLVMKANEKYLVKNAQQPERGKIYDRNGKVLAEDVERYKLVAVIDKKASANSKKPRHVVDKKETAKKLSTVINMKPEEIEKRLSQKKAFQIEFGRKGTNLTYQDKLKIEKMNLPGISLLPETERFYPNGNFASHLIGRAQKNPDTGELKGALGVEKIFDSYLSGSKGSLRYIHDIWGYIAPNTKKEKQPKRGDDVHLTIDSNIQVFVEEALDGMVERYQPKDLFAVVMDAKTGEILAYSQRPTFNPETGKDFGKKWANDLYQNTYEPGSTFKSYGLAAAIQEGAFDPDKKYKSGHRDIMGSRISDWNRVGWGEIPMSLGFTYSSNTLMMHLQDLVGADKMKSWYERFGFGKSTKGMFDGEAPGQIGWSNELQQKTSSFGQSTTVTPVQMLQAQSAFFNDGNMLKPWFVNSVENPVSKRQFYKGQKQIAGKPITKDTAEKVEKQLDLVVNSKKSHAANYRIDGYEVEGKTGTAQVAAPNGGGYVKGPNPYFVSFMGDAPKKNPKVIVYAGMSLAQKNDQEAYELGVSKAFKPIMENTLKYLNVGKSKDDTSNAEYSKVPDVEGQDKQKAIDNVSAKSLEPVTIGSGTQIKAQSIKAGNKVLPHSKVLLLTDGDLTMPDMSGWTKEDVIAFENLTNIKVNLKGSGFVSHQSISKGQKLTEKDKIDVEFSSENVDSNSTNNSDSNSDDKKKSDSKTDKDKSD

[8] = Inhibition of bocillin FL binding to penicillin-susceptible Streptococcus pneumoniae OC 8865 penicillin-binding protein 2x; how it was run: as §1
[9] = Inhibition of bocillin FL binding to penicillin-resistant Streptococcus pneumoniae OC 8819 penicillin-binding protein 2x; how it was run: as §1
[10] = Inhibition of bocillin FL binding to penicillin-resistant Streptococcus pneumoniae OC 8819 penicillin-binding protein 2a; how it was run: as §1
[11] = target: T3, Penicillin-binding protein 2 (Staphylococcus aureus, UniProt Q53729); test: Inhibition of bocillin FL binding to methicillin-susceptible Staphylococcus aureus ATCC 29213 penicillin-binding protein 2; how it was run: as §2
T3 sequence (Q53729 whole entry): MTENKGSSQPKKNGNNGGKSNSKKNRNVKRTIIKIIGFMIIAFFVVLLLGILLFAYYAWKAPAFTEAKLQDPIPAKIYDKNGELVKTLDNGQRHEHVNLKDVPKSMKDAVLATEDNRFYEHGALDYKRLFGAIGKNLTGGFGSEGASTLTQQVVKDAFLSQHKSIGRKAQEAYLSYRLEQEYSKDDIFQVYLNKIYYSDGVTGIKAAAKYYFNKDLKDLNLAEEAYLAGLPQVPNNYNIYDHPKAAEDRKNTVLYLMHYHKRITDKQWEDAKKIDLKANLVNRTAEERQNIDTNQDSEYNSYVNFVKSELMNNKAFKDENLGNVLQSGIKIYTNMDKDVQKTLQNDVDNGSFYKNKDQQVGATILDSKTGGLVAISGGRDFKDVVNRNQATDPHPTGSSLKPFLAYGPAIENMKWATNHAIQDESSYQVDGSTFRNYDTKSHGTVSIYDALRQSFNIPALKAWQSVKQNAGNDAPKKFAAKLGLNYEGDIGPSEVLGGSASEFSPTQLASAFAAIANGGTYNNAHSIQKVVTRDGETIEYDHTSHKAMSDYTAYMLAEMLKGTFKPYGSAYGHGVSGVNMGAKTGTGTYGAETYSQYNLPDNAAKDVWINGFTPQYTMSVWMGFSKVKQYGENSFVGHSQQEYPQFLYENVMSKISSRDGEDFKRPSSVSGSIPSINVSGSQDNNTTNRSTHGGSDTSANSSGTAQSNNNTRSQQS

[12] = Inhibition of bocillin FL binding to Pseudomonas aeruginosa PAO1 penicillin-binding protein 5/6
How it was run: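 Isolated P. aeruginosa PAO1 PBPs; drug added at 10 concentrations, 0.06 μg/ml to 32 μg/ml, before Bocillin FL labeling. Labeled PBPs imaged. IC50 is the drug level cutting Bocillin FL binding by 50% versus a no-drug sample.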

SMILES | IC50 [1] [µg/mL] | IC50 [2] [µg/mL] | IC50 [3] [nM] | MIC [4] [µg/mL] | MIC [5] [µg/mL] | IC50 [6] [µg/mL] | IC50 [7] [nM] | IC50 [8] [µg/mL] | IC50 [9] [µg/mL] | IC50 [10] [µg/mL] | IC50 [11] [nM] | IC50 [12] [µg/mL]
CO/N=C(\C(=O)N[C@@H]1C(=O)N2C(C(=O)O)=C(CSc3nc(=O)c(O)nn3C)CS[C@H]12)c1csc(N)n1 (stereo in doubt) [CEFTRIAXONE] | 0.02 (≈ 0.0361 µM) | 0.03 (≈ 0.0541 µM) | 18000 | 8 (≈ 14.4 µM) | 2 (≈ 3.61 µM) | 0.01 (≈ 0.018 µM) | 902 | 0.03 (≈ 0.0541 µM) | 8 (≈ 14.4 µM) | 0.5 (≈ 0.902 µM) | 180 | –
CC(C)(O/N=C(\C(=O)N[C@@H]1C(=O)N2C(C(=O)[O-])=C(C[n+]3ccccc3)CS[C@H]12)c1csc(N)n1)C(=O)O [CEFTAZIDIME] | – | – | – | – | – | – | – | – | – | – | – | > 32
Nc1nc(/C(=N/O)C(=O)N[C@@H]2C(=O)N3C(C(=O)O)=C(/C=C4\CCN([C@@H]5CCNC5)C4=O)CS[C@H]23)ns1 [CEFTOBIPROLE] | 0.1 (≈ 0.187 µM) | 0.05 (≈ 0.0935 µM) | 1870 | 1 (≈ 1.87 µM) | 0.25 (≈ 0.468 µM) | 0.03 (≈ 0.0561 µM) | 187 | 0.01 (≈ 0.0187 µM) | 1 (≈ 1.87 µM) | 0.1 (≈ 0.187 µM) | 935 | > 32
